Data: ChEMBL document CHEMBL3045447, “Isolation and structural elucidation of eight new related analogues of the mycotoxin (-)-botryodiplodin from Penicillium coalescens” (2007)

Assays:
Assay type in all cases: functional
[1] = tested on: Oncopeltus fasciatus; test: Insecticidal activity against Oncopeltus fasciatus fourth-instar larvae assessed as insect mortality measured after 72 hr post compound application
Outline: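 Treated nymphs confined in a 9 cm Petri dish with food and water ad libitum. Acetone-only controls run in parallel. Acute toxicity scored as dead insects after 72 h, in triplicate. LD50 (µg/nymph) from linear regression of probit mortality on log dose.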

[2] = tested on: Staphylococcus aureus; test: Antibacterial activity against Staphylococcus aureus CECT 86 at 0.2 mg/disk after 24 hr by paper disk agar diffusion assay
Outline: (§1)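 Paper disk–agar diffusion, triplicate. Each bacterium grown 24 h in Nutrient Broth at 28 °C or 37 °C, per organism. 1 mL suspension inoculated into a plate, then 15 mL Plate Count Agar added. Five loaded disks placed after solidification. Plates incubated 24 h dark at 28 or 37 °C. Halo measured. Solvent-only disks as negative control; tetracycline chlorhydrate as positive control.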

[3] = tested on: Verticillium dahliae; test: Antifungal activity against Verticillium dahliae CCM 269 at 0.2 mg/disk after 72 hr by paper disk-agar diffusion assay
Outline: (§2)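 Paper disk–agar diffusion, triplicate. Fungus grown on PDA 7 days at 28 °C. Conidia suspended at ca. 10^6/mL in 0.05% Tween 80. 1 mL seeded into 15 mL PDA. After solidification, four 0.5 cm paper disks loaded with test product. Inhibition zone (mm) read at 72 h. Solvent-only disks as negative control; benomyl disks, dose set per species, as positive control.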

[4] = tested on: Phytophthora citrophthora; test: Antifungal activity against Phytophthora citrophthora CECT 2353 at 0.2 mg/disk after 72 hr by paper disk agar diffusion assay; outline: as §2
[5] = tested on: Ceratitis capitata; test: Insecticidal activity against Ceratitis capitata 2 to 3 days old adult male flies assessed as insect mortality measured after 10 days post compound application
Outline: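 Topical dose in 1 µL acetone applied by micropipet to the ventral abdomen of ice-anaesthetised 2–3-day-old adults, five males plus five females per group. Controls got acetone alone. Flies kept in a netted box with diet and water ad libitum. Mortality scored every 24 h for 10 days, in triplicate. LD50 from probit of mortality vs log dose.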

[6] = tested on: Phytophthora citrophthora; test: Antifungal activity against Phytophthora citrophthora CECT 2353 at 1.5 ug/disk after 72 hr by paper disk agar diffusion assay; settings: CECT 2353, 72 h, read-out: IZ; outline: as §2
[7] = tested on: Fusarium oxysporum f. sp. gladioli; test: Antifungal activity against Fusarium oxysporum f. sp. gladioli CCM 233 at 10 ug/disk after 72 hr by paper disk agar diffusion assay; settings: CCM 233, 72 h, read-out: IZ; outline: as §2
[8] = tested on: Trichoderma viride; test: Antifungal activity against Hypocrea rufa CECT 2423 at 1 ug/disk after 72 hr by paper disk agar diffusion assay; settings: CECT 2423, 72 h, read-out: IZ; outline: as §2
[9] = tested on: Verticillium dahliae; test: Antifungal activity against Verticillium dahliae CCM 269 at 0.25 ug/disk after 72 hr by paper disk-agar diffusion assay; settings: CCM 269, 72 h, read-out: IZ; outline: as §2
[10] = tested on: Penicillium italicum; test: Antifungal activity against Penicillium italicum CECT 2294 at 0.2 ug/disk after 72 hr by paper disk-agar diffusion assay; settings: CECT 2294, 72 h, read-out: IZ; outline: as §2
[11] = tested on: Aspergillus parasiticus; test: Antifungal activity against Aspergillus parasiticus CECT 2681 at 1 ug/disk after 72 hr by paper disk agar diffusion assay; settings: CECT 2681, 72 h, read-out: IZ; outline: as §2
[12] = tested on: Colletotrichum gloeosporioides; test: Antifungal activity against Colletotrichum gloeosporioides CECT 2859 at 0.5 ug/disk after 72 hr by paper disk-agar diffusion assay; settings: CECT 2859, 72 h, read-out: IZ; outline: as §2
[13] = tested on: Trichothecium roseum; test: Antifungal activity against Trichothecium roseum CECT 2410 at 5 ug/disk after 72 hr by paper disk agar diffusion assay; settings: CECT 2410, 72 h, read-out: IZ; outline: as §2
[14] = tested on: Fusarium culmorum; test: Antifungal activity against Fusarium culmorum CECT 2148 at 10 ug/disk after 72 hr by paper disk agar diffusion assay; settings: CECT 2148, 72 h, read-out: IZ; outline: as §2
[15] = tested on: Fusarium oxysporum f. sp. niveum; test: Antifungal activity against Fusarium oxysporum f. sp. niveum CCM 259 at 5 ug/disk after 72 hr by paper disk-agar diffusion assay; settings: CCM 259, 72 h, read-out: IZ; outline: as §2
[16] = tested on: Pectobacterium carotovorum; test: Antibacterial activity against Pectobacterium carotovorum CECT 225 at 0.2 mg/disk […] by paper disk-agar diffusion assay
[17] = tested on: Escherichia coli; test: Antibacterial activity against Escherichia coli CECT 405 at 0.2 mg/disk after 24 hr by paper disk agar diffusion assay; outline: as §1
[18] = tested on: Bacillus cereus; test: Antibacterial activity against Bacillus cereus CECT 148 at 0.2 mg/disk after 24 hr by paper disk agar diffusion assay; outline: as §1
[19] = tested on: Enterococcus faecalis; test: Antibacterial activity against Enterococcus faecalis CECT 481 at 0.2 mg/disk after 24 hr by paper disk agar diffusion assay; outline: as §1

CC(=O)[C@@H]1COC(O)[C@@H]1C (single isomer, unassigned; (-)) [(-)-BOTRYODIPLODIN]
LD50 [1]: 5.55 µg | inhibition zone (IZ) [2]: 13.53 mm | inhibition zone (IZ) [3]: 17.31 mm | inhibition zone (IZ) [4]: 8.21 mm | LD50 [5]: 12.9 µg

CC(=O)O[C@@H]1OC[C@@H](C(C)=O)[C@H]1C (relative stereo) [Botryodiplodin acetate]
LD50 [1]: 12.19 µg

C=C(C(C)=O)[C@@H](C)CO[C@@H]1OC[C@@H](C(C)=O)[C@H]1C [(-)-2-EPI-BOTRYODIPLODINENONE]
LD50 [1]: >15 µg

CC(=O)[C@@H]1CO[C@@H](O[C@@H]2OC[C@@H](C(C)=O)[C@H]2C)[C@@H]1C [(-)-BOTRYODIPLODIN DIMER]
LD50 [1]: >15 µg

CCCCNC(=O)n1c(NC(=O)OC)nc2ccccc21 [BENOMYL]
zone of inhibition at 1.5 µg/disc [6]: 17.1 mm | zone of inhibition at 10 µg/disc [7]: 9.33 mm | zone of inhibition at 1 µg/disc [8]: 12.3 mm | zone of inhibition at 0.25 µg/disc [9]: 14.3 mm | zone of inhibition at 0.2 µg/disc [10]: 16.7 mm | zone of inhibition at 1 µg/disc [11]: 8.33 mm | zone of inhibition at 0.5 µg/disc [12]: 26.7 mm | zone of inhibition at 5 µg/disc [13]: 29.7 mm | zone of inhibition at 10 µg/disc [14]: 19 mm | zone of inhibition at 5 µg/disc [15]: 17.3 mm

CN(C)[C@@H]1C(O)=C(C(N)=O)C(=O)[C@@]2(O)C(O)=C3C(=O)c4c(O)cccc4[C@@](C)(O)[C@H]3C[C@@H]12.Cl [TETRACYCLINE HYDROCHLORIDE]
inhibition zone (IZ) [16]: 34.67 mm | inhibition zone (IZ) [2]: 16.67 mm | inhibition zone (IZ) [17]: 24 mm | inhibition zone (IZ) [18]: 18.33 mm | inhibition zone (IZ) [19]: 31.67 mm
